Results on 1 molecule are retold here after ChEMBL document CHEMBL1240439, “Synthesis and docking studies of novel benzopyran-2-ones with anticancer activity” (2010).

Format in all cases: functional
Assay [1] deals with SF-295. The assay is described as follows: Cytotoxicity against human SF295 cells assessed as cell growth at 10 uM after 48 hrs by sulforhodamine B assay. The conditions noted are these: SF-295, 48 h, read-out: Activity. Background: The SRB assay estimates cell density from bound dye.
Assay [2] concerns HT-29. The assay is described as follows: Cytotoxicity against human HT-29 cells assessed as cell growth at 10 uM after 48 hrs by sulforhodamine B assay. Conditions: HT-29, 48 h, read-out: Activity.
The subject of assay [3] is HOP-62. Kind of assay: Cytotoxicity against human HOP62 cells assessed as cell growth at 10 uM after 48 hrs by sulforhodamine B assay. The conditions noted are these: HOP-62, 48 h, read-out: Activity.
Assay [4] in a line: Cytotoxicity against human Hs 578T cells assessed as cell growth at 10 uM after 48 hrs by sulforhodamine B assay. Conditions: read-out: Activity.
The subject of assay [5] is CCRF-CEM. Kind of assay: Cytotoxicity against human CCRF-CEM cells assessed as cell growth at 10 uM after 48 hrs by sulforhodamine B assay. Conditions: read-out: Activity.
In assay [6] the test system is SNB-75. Kind of assay: Cytotoxicity against human SNB75 cells assessed as cell growth at 10 uM after 48 hrs by sulforhodamine B assay. Conditions: SNB-75, 48 h, read-out: Activity.
Assay [7] is described as follows: Cytotoxicity against human CNS cancer cells after 48 hrs by sulforhodamine B assay. The conditions noted are these: Cancer cell lines. In short, it runs like this:
(§1)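 Cells were plated at 5000–40,000/well according to doubling time and preincubated 24 h at 37 °C, 5% CO2. Time-zero plates were TCA-fixed. DMSO stocks were diluted in medium with gentamycin to five concentrations (10-fold or ½ log series) plus control, then incubated 48 h. Adherent cells were fixed with cold TCA (suspension cells with 16% final), stained with SRB, and read at 515 nm. GI50, TGI and LC50 were calculated per line.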

The subject of assay [8] is LOX IMVI. Kind of assay: Cytotoxicity against human LOXIMVI cells after 48 hrs by sulforhodamine B assay. In short, it runs like this: as §1

Structures are written as SMILES.

The GI50 is the concentration giving 50% growth inhibition. As usually defined, the TGI is the concentration at which net growth stops. Low values mean more potent growth arrest, high ones less potent growth arrest. For the molecule `Cc1cc(=O)n(C(=O)COc2ccc3c(-c4ccccc4)cc(=O)oc3c2C)[nH]1`, the growth at 10 µM in assay [1] is -77.2%; in assay [2] it was -44.2%; in assay [3], -18.6%; in assay [4], -4.17%; in assay [5] it was 13.5%; in assay [6], -35.2%. Besides, the GI50 in assay [7] amounted to 2580 nM; in assay [8], 1990 nM. For the same molecule, the TGI in assay [7] was found to be 8.85 µM; in assay [8], 3.88 µM. The CC50 in assay [7] (read-out: LC50 (the source's name)) was determined as 27.7 µM.
